Entries after “also recorded” stand apart in the source; their conditions may differ. Strand notation (5' to 3'): a small letter for the sugar, then the base; units joined by * are phosphorothioate-linked, units joined directly phosphodiester-linked; [ ] holds rarer units or linkages, { } end groups; capitals alone tell only the bases. [tcDNA-N] = tricyclo-DNA nucleotide (N: the base); m = 2'-O-methyl
Key:
[1] = DLS analysis of ASOs in PBS; format: physicochemical; conditions: 1 mM ASO in PBS, each measured 3 times
[2] = DLS after incubation with physiological albumin solution; format: physicochemical; conditions: equal volume BSA 4.25 g/dL in PBS, 1 h at 37 °C, diluted 10x before DLS
[3] = tested on: Differentiated C2C12 cells; test: Uptake of FITC-labelled ASOs with SR ligands; format: cell-based, murine; conditions: ligand pretreatment 1 h, then FITC-ASO 200 nM for 4 h
Method in brief: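 C2C12 cells were grown in DMEM with 10% FBS, then differentiated 3-4 days in DMEM with 2% horse serum (2.5x10⁴/cm²). Cells were pretreated 1 h with scavenger-receptor ligands or control polyanions at 100 μg/ml. They were then given FITC-2'OMePS or FITC-tcDNA (200 nM) for 4 h, washed, and methanol-fixed (-20 °C, 10 min). Mean fluorescence intensity came from microscopy images; one-way ANOVA, mean ± SEM.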

[4] = TEM visualization of self-assembled nanoparticles; format: physicochemical; conditions: Fig. S3
[5] = tested on: class A scavenger receptor subtypes (SCARAs); test: PPMO splice-switching activity; format: cell-based, murine; conditions: for Effect of SR ligand or control on splice-switching activity of PPMO: differentiated C2C12, ligand 50 μg/ml for 1 h before PPMO 500 nM for 4 h in Opti-MEM, then 20 h, nested RT-PCR
SCARA1 = biological target: T1, SCARA1 (Mus musculus, UniProt P30204); test: Dmd exon 23 skipping; format: in vivo, mice; conditions: 10 mg/kg intravenous, 1 week, n=4, qPCR
T1 sequence (P30204 1-351 limits assumed): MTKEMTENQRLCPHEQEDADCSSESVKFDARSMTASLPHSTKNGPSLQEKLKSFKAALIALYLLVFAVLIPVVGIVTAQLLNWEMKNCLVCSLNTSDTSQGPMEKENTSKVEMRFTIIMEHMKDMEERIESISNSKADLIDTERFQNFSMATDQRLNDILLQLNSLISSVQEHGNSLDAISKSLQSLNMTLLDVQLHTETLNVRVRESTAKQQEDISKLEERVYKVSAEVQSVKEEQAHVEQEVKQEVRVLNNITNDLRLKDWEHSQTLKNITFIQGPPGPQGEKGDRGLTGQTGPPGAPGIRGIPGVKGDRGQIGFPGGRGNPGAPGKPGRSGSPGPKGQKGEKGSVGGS
Method in brief: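 SCARA1-/- and C57BL/6 mice (14 months old, n = 4) received 10 mg/kg peptide–PMO conjugate in 0.9% saline via tail vein. After one week, tibialis anterior, diaphragm and heart were snap-frozen. Multiplex Taqman qPCR on 25 ng cDNA used FAM primers spanning exon 20-21 and HEX primers spanning exon 23-24. Skipping percentage came from normalising exon 23-24 to exon 20-21 amplification.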

[6] = Critical micelle concentration by dye micellization method; format: physicochemical; conditions: eosin Y 0.019 mM, absorbance at 542 nm, rounded value
[7] = Zeta potential measurement; format: physicochemical
[8] = Uptake and activity comparison of fluorescently labelled ASOs; format: cell-based; conditions: Fig. S4

Question: With “2’OMe: 2’Omethyl phosphorothioate ASO 5’- GGCCAAACCUCGGCUUACCU-3’, synthesized by IDT (antisense mG*mG*mC*mC*mA*mA*mA*mC*mC*mU*mC*mG*mG*mC*mU*mU*mA*mC*mC*mU)” as the substance, how does the “DLS population profile (peaks)” value [1] read?
Answer: predominant peak was of singular molecules

Question: What about the “DLS size of predominant peak (singular molecules)” value [1] of the same substance?
Answer: around 2 nm

Question: And the “DLS particulate peaks in albumin model” value [2]?
Answer: failed to do so

Question: And the “Uptake in the presence of fucoidin and dextran sulfates” value [3]?
Answer: only partially inhibited

Question: For RXRRBRRXR YQFLI RXRBRXRB [Pip6a-PMO], which “Nanoparticle formation and relative size by TEM” value [4] is on record?
Answer: spontaneously forms nanoparticles; also recorded: smaller than B-PMO nanoparticles

Question: And the “Uptake in the presence of SR ligands” value ([5]; Fig. S3)?
Answer: significantly inhibited

Question: What about the “Exon 23-skipping activity in SCARA1 knock-out versus wild-type mice, diaphragm” value (SCARA1) of the same substance?
Answer: significantly reduced

Question: What about the “Exon 23-skipping activity in SCARA1 knock-out versus wild-type mice, heart” value (SCARA1) of the same substance?
Answer: significantly reduced

Question: With RXRRBRRXRRBRXB [PPMO] as the substance, how does the “DLS population profile (peaks)” value [1] read?
Answer: two peaks, one for singular molecules and one representing a particulate population

Question: And the “DLS particulate peaks in albumin model” value [2]?
Answer: high intensity particulate peaks

Question: And the “Critical micelle concentration (CMC)” value [6]?
Answer: about 1.4 μM

Question: And the Zeta potential ([7]; in PBS)?
Answer: -1.21 ± 0.63

Question: And the Zeta potential ([7]; in serum-free medium)?
Answer: -3.48 ±2.31

Question: What about the Zeta potential ([7]; in water) of the same substance?
Answer: 10 ± 2.70

Question: And the “Extent of uptake relative to other chemistries” value [8]?
Answer: several folds higher uptake than the other two chemistries

Question: With chondroitin sulfate as the substance, how does the “Effect of SR ligand or control on splice-switching activity of PPMO” value (“Effect of SR ligand or control” for short) [5] read?
Answer: no effect

Question: For dextran sulfate, which “Effect of SR ligand or control” value [5] is on record?
Answer: completely inhibited

Question: Which “Effect of SR ligand or control” value [5] does the source give for fucoidin sulfate here?
Answer: completely inhibited

Question: With “tcDNA: phosphorothioated tricyclo DNA 5’-AACCTCGGCTTACCT-3’, synthesized by SYNTHENA (all [tcDNA-N], all phosphorothioate, methylation of C not given here)” as the substance, how does the “Extent of uptake relative to other chemistries” value [8] read?
Answer: significantly higher than that of 2’OMe
